Values after ≈ are worked out from the molar mass of the structure shown.
Experiments:
Type in all cases: functional
[1] = system: Mycobacterium tuberculosis; experiment: Antibacterial activity against Mycobacterium tuberculosis H37Rv after 5 days by microplate Alamar Blue assay; conditions: 120 h
How it was run: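 M. tuberculosis H37Rv grown in 7H9; final inoculum 2 × 10^6 cfu/mL. Samples from 20 mg/mL DMSO stocks, 2-fold diluted in 7H9 without Tween 80, tested in triplicate at 37 °C. From day 5, Alamar Blue plus 5% Tween 80 went to a control well; whole plate dosed once bacteria-only well turned pink. Read visually 24 h later; MIC = lowest concentration preventing colour change.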

Pseudomonas aeruginosa = experiment: Antibacterial activity against Pseudomonas aeruginosa 11 after 24 hrs by microdilution test; conditions: Pseudomonas aeruginosa, 11, 24 h
How it was run: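 CLSI broth microdilution; P. aeruginosa 11 grown in Mueller-Hinton broth, final inoculum 10^6 cells/mL. Samples from 20 mg/mL DMSO stocks, serially diluted, run in triplicate; sansanmycin A as positive control. Incubated 37 °C for 24 h, growth read by eye; MIC = lowest concentration completely inhibiting growth.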

[2] = system: Mycobacterium tuberculosis; experiment: Ratio of sansanmycin A MIC to compound MIC for Mycobacterium tuberculosis H37Rv after 5 days by microplate Alamar Blue assay

SMILES | MIC [1] | MIC (Pseudomonas aeruginosa) | Ratio [2]
C[C@@H]([C@H](NC(=O)[C@H](CC[S+](C)[O-])NC(=O)N[C@@H](Cc1c[nH]c2ccccc12)C(=O)O)C(=O)N/C=C1/C[C@@H](O)[C@H](n2ccc(=O)[nH]c2=O)O1)N(C)C(=O)[C@@H](N)Cc1cccc(O)c1 (stereo partly drawn) | > 32 µg/mL | 16 µg/mL (≈ 18.2 µM) | –
CSCC[C@H](NC(=O)N[C@@H](Cc1c[nH]c2ccccc12)C(=O)O)C(=O)N[C@H](C(=O)N/C=C1/C[C@@H](O)[C@H](n2ccc(=O)[nH]c2=O)O1)[C@H](C)N(C)C(=O)C1Cc2cccc(O)c2CN1 (stereo partly drawn) | > 32 µg/mL | > 64 µg/mL | –
CSCC[C@H](NC(=O)N[C@@H](Cc1c[nH]c2ccccc12)C(=O)O)C(=O)N[C@H](C(=O)N/C=C1/C[C@@H](O)[C@H](n2ccc(=O)[nH]c2=O)O1)[C@H](C)N(C)C(=O)C1Cc2cc(O)ccc2CN1 (stereo partly drawn) | 8 µg/mL (≈ 9.13 µM) | > 64 µg/mL | –
C[C@@H]([C@H](NC(=O)[C@H](Cc1ccccc1)NC(=O)N[C@@H](Cc1c[nH]c2ccccc12)C(=O)O)C(=O)N/C=C1/C[C@@H](O)[C@H](n2ccc(=O)[nH]c2=O)O1)N(C)C(=O)C1Cc2cccc(O)c2CN1 (stereo partly drawn) | 16 µg/mL (≈ 17.9 µM) | 32 µg/mL (≈ 35.9 µM) | –
C[C@@H]([C@H](NC(=O)[C@H](Cc1ccccc1)NC(=O)N[C@@H](Cc1c[nH]c2ccccc12)C(=O)O)C(=O)N/C=C1/C[C@@H](O)[C@H](n2ccc(=O)[nH]c2=O)O1)N(C)C(=O)C1Cc2cc(O)ccc2CN1 (stereo partly drawn) | 2 µg/mL (≈ 2.24 µM) | 8 µg/mL (≈ 8.97 µM) | 8
CSCC[C@H](NC(=O)N[C@@H](Cc1ccc(O)cc1)C(=O)O)C(=O)N[C@H](C(=O)N/C=C1/C[C@@H](O)[C@H](n2ccc(=O)[nH]c2=O)O1)[C@H](C)N(C)C(=O)C1Cc2cccc(O)c2CN1 (stereo partly drawn) | > 32 µg/mL | > 64 µg/mL | –
CSCC[C@H](NC(=O)N[C@@H](Cc1ccc(O)cc1)C(=O)O)C(=O)N[C@H](C(=O)N/C=C1/C[C@@H](O)[C@H](n2ccc(=O)[nH]c2=O)O1)[C@H](C)N(C)C(=O)C1Cc2cc(O)ccc2CN1 (stereo partly drawn) | 16 µg/mL (≈ 18.8 µM) | > 64 µg/mL | –
C[C@@H]([C@H](NC(=O)[C@H](Cc1ccccc1)NC(=O)N[C@@H](Cc1c[nH]c2ccccc12)C(=O)O)C(=O)N/C=C1/C[C@@H](O)[C@H](n2ccc(=O)[nH]c2=O)O1)N(C)C(=O)[C@@H](N)Cc1cccc(O)c1 | 8 µg/mL (≈ 9.09 µM) | 32 µg/mL (≈ 36.4 µM) | –
CSCC[C@H](NC(=O)N[C@@H](Cc1ccc(O)cc1)C(=O)O)C(=O)N[C@H](C(=O)N/C=C1/C[C@@H](O)[C@H](n2ccc(=O)[nH]c2=O)O1)[C@H](C)N(C)C(=O)[C@@H](N)Cc1cccc(O)c1 | 8 µg/mL (≈ 9.51 µM) | 8 µg/mL (≈ 9.51 µM) | –
NNC(=O)c1ccncc1 [ISONIAZID] | 0.05 µg/mL (≈ 0.365 µM) | – | –
CO[C@H]1/C=C/O[C@@]2(C)Oc3c(C)c(O)c4c(O)c(c(/C=N/N5CCN(C)CC5)c(O)c4c3C2=O)NC(=O)/C(C)=C\C=C\[C@H](C)[C@H](O)[C@@H](C)[C@@H](O)[C@@H](C)[C@H](OC(C)=O)[C@@H]1C [RIFAMPIN] | 0.12 µg/mL (≈ 0.146 µM) | – | –
CSCCC(NC(=O)NC(Cc1c[nH]c2ccccc12)C(=O)O)C(=O)NC(C(=O)N/C=C1\C[C@@H](O)[C@H](n2ccc(=O)[nH]c2=O)O1)C(C)N(C)C(=O)C(N)Cc1cccc(O)c1 (stereo partly drawn) [SANSANMYCIN A] | 16 µg/mL (≈ 18.5 µM) | 4 µg/mL (≈ 4.63 µM) | –
